Data: ChEMBL document CHEMBL1141456, “Ca2+ channel alpha2-delta ligands for the treatment of neuropathic pain” (J Med Chem, 2007)

Legend:
[1] = Displacement of [3H]gabapentin from alpha2-delta calcium channel in pig brain; set-up: species or system Sus scrofa
In short: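 Competition binding of [3H]gabapentin to partially purified pig forebrain membranes. IC50, in nM, is the concentration giving half-maximal inhibition of specific [3H]gabapentin binding.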

[2] = Dissociation constant, pKa of the compound; assay type: physicochemical

NCC1(Cc2n[nH]c(=O)o2)CCCCC1
IC50 [1]: > 10000 nM | pKa [2]: 7.18

NCC1(Cc2nnn[nH]2)CCCCC1
IC50 [1]: 100 nM

Cn1nnnc1CC1(CN)CCCCC1
IC50 [1]: > 10000 nM

NCC1(Cc2nnn[nH]2)CCCCCC1
IC50 [1]: 100 nM

CC(C)CC(CN)c1nnn[nH]1 (stereo not given)
IC50 [1]: 170 nM | pKa [2]: 3.74

NCC1(Cc2noc(=O)[nH]2)CCCCC1
pKa [2]: 5.24

NCC1(CC(=O)O)CCCCC1 [GABAPENTIN]
IC50 [1]: 87 nM | pKa [2]: 4.1
